Source: ChEMBL document CHEMBL2375308, “Synthesis and selected immunological properties of substituted quino[3,2-b]benzo[1,4]thiazines” (Eur J Med Chem, 2013)

Legend:
PBMC [1] = test: Inhibition of LPS-induced TNFalpha production in human PBMC at 25 ug/mL after overnight incubation relative to DMSO-treated control; type: functional
Summary of the method: (§1)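 Single-donor venous blood diluted 10× in RPMI-1640, 1 mL aliquots, stimulated with LPS (E. coli O111:B4). Compounds added at […]; corresponding DMSO dilutions as controls. Overnight incubation, supernatants frozen at −20 °C, TNF-α measured by biological assay; percentage inhibition versus DMSO control.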

PBMC [2] = test: Inhibition of LPS-induced TNFalpha production in human PBMC at 5 ug/mL after overnight incubation relative to DMSO-treated control; type: functional; summary of the method: as §1
PBMC [3] = test: Cytotoxicity against human PBMC cells at 10 ug/mL after 24 hrs by MTT assay relative to DMSO-treated control; type: cell-based
Summary of the method: (§2)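 Ficoll-isolated PBMC ([…]) in supplemented RPMI-1640, 2 × 10⁵/well, cultured 24 h with the preparations at the indicated concentrations; compounds dissolved in DMSO (10 mg/mL stock) and diluted in medium.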

PBMC [4] = test: Cytotoxicity against human PBMC cells at 50 ug/mL after 24 hrs by MTT assay relative to DMSO-treated control; type: cell-based; summary of the method: as §2
PBMC [5] = test: Antiproliferative activity against PHA-stimulated human PBMC at 10 ug/mL after 4 days by MTT assay relative to DMSO-treated control; type: functional
Summary of the method: (§3)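 PBMC from one donor's heparinized blood, Ficoll gradient isolated, in RPMI-1640 with 10% FCS; 2 × 10⁵ cells/well. PHA added at […]; compounds from DMSO stock (10 mg/mL) diluted in medium; matching DMSO dilutions as control. Four-day culture, proliferation read by MTT colorimetry; percentage inhibition versus control.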

PBMC [6] = test: Antiproliferative activity against PHA-stimulated human PBMC at 50 ug/mL after 4 days by MTT assay relative to DMSO-treated control; type: functional; summary of the method: as §3

SMILES	inhibition at 25 µg/mL (PBMC [1])	inhibition at 5 µg/mL (PBMC [2])	Activity (PBMC [3])	Activity (PBMC [4])	Activity (PBMC [5])	Activity (PBMC [6])
CSc1ccc2c(c1)Sc1cc3ccccc3nc1N2CCCNC(=O)NCCCl	1%	50.7%	Non-toxic	92.7%	93%	93.7%
O=C(NCCCl)NCCCCN1c2ccc(Cl)cc2Sc2cc3ccccc3nc21	56%	54.8%	19.2%	86.3%	98.4%	94.6%
Fc1ccc2c(c1)Sc1cc3ccccc3nc1N2	–	–	50%	–	100%	–
CSc1ccc2c(c1)Sc1cc3ccccc3nc1N2CCCCNS(=O)(=O)c1ccc(C)cc1	37.5%	70.4%	Non-toxic	Non-toxic	-5%	-34.7%
CN1CCCCC1CCN1c2ccccc2Sc2cc3ccccc3nc21 (centres undefined)	62.4%	49.1%	Non-toxic	4.5%	-23.5%	39.8%
Cc1ccc(S(=O)(=O)NCCCN2c3ccc(Cl)cc3Sc3cc4ccccc4nc32)cc1	20.9%	5.9%	Non-toxic	Non-toxic	12.9%	22.7%
CSc1ccc2c(c1)Sc1cc3ccccc3nc1N2CCCCNS(C)(=O)=O	13.2%	72.8%	Non-toxic	Non-toxic	53.3%	62.7%
Clc1ccc2c(c1)Nc1nc3ccccc3cc1S2	19.2%	-1.2%	Non-toxic	Non-toxic	16.3%	27.1%
CS(=O)(=O)NCCCN1c2ccccc2Sc2cc3ccccc3nc21	60.6%	8.1%	Non-toxic	Non-toxic	36.6%	74.6%
CSc1ccc2c(c1)Sc1cc3ccccc3nc1N2CCCNS(=O)(=O)c1ccc(C)cc1	20.8%	72.1%	Non-toxic	Non-toxic	-5.3%	-46.4%
CCOC(=O)NCCCN1c2ccc(SC)cc2Sc2cc3ccccc3nc21	70.1%	74.9%	Non-toxic	Non-toxic	45.4%	38.8%
Brc1cccc2c1Sc1cc3ccccc3nc1N2	8.4%	13.6%	Non-toxic	Non-toxic	0.1%	16.4%
CSc1ccc2c(c1)Sc1cc3ccccc3nc1N2CCN1CCCCC1	34.6%	49.2%	18%	91.7%	93.8%	92%
CS(=O)(=O)NCCCCN1c2ccccc2Sc2cc3ccccc3nc21	42.3%	14%	Non-toxic	Non-toxic	42.3%	94.3%
Cc1ccc(S(=O)(=O)NCCCN2c3ccccc3Sc3cc4ccccc4nc32)cc1	15.6%	3.8%	Non-toxic	Non-toxic	6.6%	-0.8%
CS(=O)(=O)NCCCCN1c2ccc(Cl)cc2Sc2cc3ccccc3nc21	24.5%	-7.5%	Non-toxic	Non-toxic	59.4%	43.9%
CCOC(=O)NCCCN1c2ccc(Cl)cc2Sc2cc3ccccc3nc21	31.7%	10.3%	Non-toxic	Non-toxic	45%	60.4%
FC(F)(F)c1ccc2c(c1)Nc1nc3ccccc3cc1S2	48.8%	72.3%	Non-toxic	21.5%	21.7%	0.3%
